Active and inactive are the calls of the source. No cut-off for these calls is given here.

For assay [1], the target named is T1, Nicotinamide phosphoribosyltransferase (Homo sapiens, UniProt P43490). Description: Inhibition of human NAMPT using NAM and PRPP as substrates incubated for 90 mins in presence of NMNAT by fluorometric method.
Target sequence in this assay (P43490 whole entry): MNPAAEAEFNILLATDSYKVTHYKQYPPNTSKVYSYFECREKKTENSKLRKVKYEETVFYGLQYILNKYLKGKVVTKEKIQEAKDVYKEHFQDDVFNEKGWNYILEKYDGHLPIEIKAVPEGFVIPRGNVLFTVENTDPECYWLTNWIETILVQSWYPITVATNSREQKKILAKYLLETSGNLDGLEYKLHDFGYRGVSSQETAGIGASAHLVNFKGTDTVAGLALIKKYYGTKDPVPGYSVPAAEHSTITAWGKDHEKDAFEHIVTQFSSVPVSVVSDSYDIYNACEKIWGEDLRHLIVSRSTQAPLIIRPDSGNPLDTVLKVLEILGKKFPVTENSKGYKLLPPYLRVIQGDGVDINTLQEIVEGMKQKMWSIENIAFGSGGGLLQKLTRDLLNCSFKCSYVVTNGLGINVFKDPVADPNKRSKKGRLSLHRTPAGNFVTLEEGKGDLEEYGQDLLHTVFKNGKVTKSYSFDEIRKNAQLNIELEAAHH
Assay [2] has as its system HCT-116. Description: Antiproliferative activity against human HCT116 cells assessed as reduction in cell viability after 72 hrs by CCK8 assay. In kind it is functional, cell-based. The settings on record: HCT-116, 72 h. On the technique in general: Formazan colour is commonly taken as a measure of viable cells.
Assay [3] has as its system K562. Briefly: Antiproliferative activity against human K562 cells assessed as reduction in cell viability after 72 hrs by CCK8 assay. In kind it is functional, cell-based. The settings on record: K562, 72 h.
The subject of assay [4] is HL-60. Description: Antiproliferative activity against human HL60 cells assessed as reduction in cell viability after 72 hrs by CCK8 assay. It counts as functional, cell-based. Particulars: HL-60, 72 h.
In assay [5] the test system is HEL. Briefly: Antiproliferative activity against human HEL cells assessed as reduction in cell viability after 72 hrs by CCK8 assay. It counts as functional, cell-based.
Assay [6] deals with HCT-116. Briefly: Antiproliferative activity against human HCT116 cells NAMPT deficient assessed as reduction in cell viability after 72 hrs by CCK8 assay. In kind it is functional, cell-based. Particulars: HCT-116, 72 h. Summed up: (§1)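 NAMPT-deficient cells were generated by siRNA knockdown of NAMPT before cytotoxicity testing.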
Assay [7] relates to K562. Description: Antiproliferative activity against human K562 cells NAMPT deficient assessed as reduction in cell viability after 72 hrs by CCK8 assay. The settings on record: K562, 72 h. In kind it is functional, cell-based. Summed up:
as §1

The test system of assay [8] is HL-60. Description: Antiproliferative activity against human HL60 cells NAMPT deficient assessed as reduction in cell viability after 72 hrs by CCK8 assay. The settings on record: HL-60, 72 h. It counts as functional, cell-based. Summed up:
as §1

For assay [9], the system named is HEL. Briefly: Antiproliferative activity against human HEL cells NAMPT deficient assessed as reduction in cell viability after 72 hrs by CCK8 assay. It counts as functional, cell-based. Summed up:
as §1

The target of assay [10] is T1, Nicotinamide phosphoribosyltransferase. Description: Inhibition of NAMPT in human HCT116 cells assessed as decrease in cellular NAD+ level after 24 hrs by MTT assay. It counts as cell-based. The method in brief:
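Relative cellular NAD+ level in HCT116 cells after 24 h exposure to a range of compound concentrations, compared qualitatively with an untreated control.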
Target sequence in this assay (P43490 whole entry, looked up): as the sequence (P43490 whole entry) above

Assay [11] has the same target. Briefly: Inhibition of NAMPT in human HCT116 cells assessed as decrease in cellular NAD+ level after 24 hrs in presence of NA by MTT assay. In kind it is cell-based. The method in brief: (§2)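 Rescue test in HCT116, K562, HL60 and HEL cells, with NA supplemented at 4 μM alongside compound treatment.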
Target sequence in this assay (P43490 whole entry, looked up): as the sequence (P43490 whole entry) above
Assay [12] shares this target. Description: Inhibition of NAMPT in human HCT116 cells assessed as decrease in cellular NAD+ level after 24 hrs in presence of NMN by MTT assay. It counts as cell-based. Summed up: (§3)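 Rescue test in HCT116, K562, HL60 and HEL cells, with NMN supplemented at 10 μM alongside compound treatment.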
Target sequence in this assay (P43490 whole entry, looked up): as the sequence (P43490 whole entry) above
Assay [13] shares this target. Briefly: Inhibition of NAMPT in human K562 cells assessed as decrease in cellular NAD+ level after 24 hrs in presence of NA by MTT assay. It counts as cell-based. Summed up: as §2
Target sequence in this assay (P43490 whole entry, looked up): as the sequence (P43490 whole entry) above
Assay [14] has the same target. Briefly: Inhibition of NAMPT in human K562 cells assessed as decrease in cellular NAD+ level after 24 hrs in presence of NMN by MTT assay. In kind it is cell-based. The method in brief: as §3
Target sequence in this assay (P43490 whole entry, looked up): as the sequence (P43490 whole entry) above
Assay [15] has the same target. Briefly: Inhibition of NAMPT in human HL60 cells assessed as decrease in cellular NAD+ level after 24 hrs in presence of NA by MTT assay. In kind it is cell-based. The method in brief:
as §2
Target sequence in this assay (P43490 whole entry, looked up): as the sequence (P43490 whole entry) above

Assay [16] shares this target. Description: Inhibition of NAMPT in human HL60 cells assessed as decrease in cellular NAD+ level after 24 hrs in presence of NMN by MTT assay. In kind it is cell-based. Summed up:
as §3

Assay [17] has the same target. Briefly: Inhibition of NAMPT in human HEL cells assessed as decrease in cellular NAD+ level after 24 hrs in presence of NA by MTT assay. It counts as cell-based. Summed up:
as §2

The target is the same in assay [18]. Description: Inhibition of NAMPT in human HEL cells assessed as decrease in cellular NAD+ level after 24 hrs in presence of NMN by MTT assay. In kind it is cell-based. The method in brief: as §3

Broadly, the IC50 is the concentration at which inhibition is half-maximal. On to `Nc1cc(F)ccc1NC(=O)c1ccc(CNC(=O)/C=C/c2cccnc2)cc1` [TUCIDINOSTAT], for which the IC50 in [1] is 2.1 µM; in the assay with HCT-116 [2] it was 0.34 µM; with K562 [3], 0.32 µM; with HL-60 [4], 0.0022 µM; in the assay with HEL [5], 0.013 µM; in the assay on HCT-116 [6], over 20 µM. In addition, the results for the IC50 with K562 [7], in the assay with HL-60 [8] and with HEL [9] were 2.4 µM, 3.2 µM and 1.8 µM, respectively. Besides, the inhibition entry in assay [10] is “Active”. For the same compound, the inhibition entry in [11], in [12], in assay [13], in [14], in assay [15] and in [16] was “inactive” throughout. Besides, the inhibition entry in assay [17] and in assay [18] was “inactive” throughout.

The record behind these values is ChEMBL document CHEMBL4334541, “Nicotinamide Phosphoribosyltransferase (NAMPT) Is a New Target of Antitumor Agent Chidamide” (ACS Med Chem Lett, 2020).
